Active and inactive are the calls of the source. The calls are words filed in the database; no cut-off is given here.
Columns and labels:
786-0 = assay: Cytotoxicity against human 786-0 cells assessed as growth inhibition after 48 hrs by SRB assay; assay type: functional; details: 786-0, 48 h
HOP-62 = assay: Cytotoxicity against human HOP62 cells assessed as growth inhibition after 48 hrs by SRB assay; assay type: functional; details: HOP-62, 48 h
RXF 393 = assay: Cytotoxicity against human RXF393 cells assessed as growth inhibition after 48 hrs by SRB assay; assay type: functional; details: RXF 393, 48 h
[1] = Induction of microtubule depolymerization in rat A10 cells after 18 hrs by indirect immunofluorescence assay; assay type: cell-based
In short: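 A-10 cells were exposed to vehicle or compound for 18 h, fixed, and microtubules were visualized by indirect immunofluorescence. EC50 is the concentration causing about 50% microtubule loss, from at least three independent experiments.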

MDA-MB-231 [2] = assay: Antitumor activity against human MDA-MB-231 cells xenografted in athymic nude mouse assessed as net tumor log cell kill at 50 mg/kg, ip bid administered every other day started on day 14 followed by compound readministration every other day started on day 27; assay type: functional; details: route intraperitoneal
In short: (§1)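 Female athymic nude mice were implanted sc with an MDA-MB-231T tumour fragment, and tumours were staged to about 125 mg. Drug was given ip in 10% DMSO in saline/Tween 80, with courses starting day 14 and repeated from day 27. There were 8 animals per treated group and 16 controls. Read-outs were body weight, deaths, median tumour mass as T/C, days to a predetermined size as T-C/C, and net log cell kill.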

MOLT-4 = assay: Cytotoxicity against human MOLT4 cells assessed as growth inhibition after 48 hrs by SRB assay; assay type: functional; details: MOLT-4, 48 h
COLO 205 = assay: Cytotoxicity against human COLO205 cells assessed as growth inhibition after 48 hrs by SRB assay; assay type: functional; details: COLO 205, 48 h
Mus musculus [3] = assay: Toxicity in athymic nude mouse xenografted in human MDA-MB-231 cells assessed as mortality at 75 mg/kg, ip qd administered every other day started on day 14 for 5 days followed by compound readministration on day 27; assay type: organism-based; design: dose 75 mg/kg, route intraperitoneal; details: in vivo, 120 h; in short: as §1
Mus musculus [4] = assay: Toxicity in athymic nude mouse xenografted in human MDA-MB-231 cells assessed as body weight loss at 75 mg/kg, ip qd administered every other day started on day 14 for 5 days followed by compound readministration on day 27 (reference value: 6.7%); assay type: organism-based; design: dose 75 mg/kg, route intraperitoneal; details: in vivo, 120 h
Mus musculus [5] = assay: Toxicity in athymic nude mouse xenografted in human MDA-MB-231 cells assessed as body weight loss at 75 mg/kg, ip qd administered on day 14 for 5 days followed by compound readministration on day 27 (reference value: 6.7%); assay type: organism-based; design: dose 75 mg/kg, route intraperitoneal; details: in vivo, 120 h
NCI-H460 = assay: Cytotoxicity against human NCI-H460 cells assessed as growth inhibition after 48 hrs by SRB assay; assay type: functional; details: NCI-H460, 48 h
SF-295 = assay: Cytotoxicity against human SF295 cells assessed as growth inhibition after 48 hrs by SRB assay; assay type: functional; details: SF-295, 48 h
MDA-MB-231 [6] = assay: Antitumor activity against human MDA-MB-231 cells xenografted in athymic nude mouse assessed as tumor free state at 75 mg/kg, ip qd administered on day 14 for 5 days followed by compound readministration on day 27 measured on day 41; assay type: functional, organism-based; design: dose 75 mg/kg
In short: (§2)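 Female athymic nude mice carried sc MDA-MB-231T tumor fragments staged to about 125 mg. Compound was given ip as a solution in 10% DMSO in saline/Tween 80, with courses beginning day 14 and repeated from day 27. Groups had 8 animals, with 16 vehicle controls. Animals were scored as tumor-free on day 41.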

MDA-MB-231 [7] = assay: Antitumor activity against human MDA-MB-231 cells xenografted in athymic nude mouse assessed as net tumor log cell kill at 50 mg/kg, ip qd administered on day 14 for 5 days followed by compound readministration on day 27; assay type: functional; details: route intraperitoneal; in short: as §1
MDA-MB-231 [8] = assay: Antitumor activity against human MDA-MB-231 cells xenografted in athymic nude mouse assessed as tumor growth inhibition at 50 mg/kg, ip qd administered on day 14 for 5 days followed by compound readministration on day 27 measured on day 31 relative to control; assay type: functional; details: route intraperitoneal; in short: as §1
MCF7 = assay: Cytotoxicity against human MCF7 cells assessed as growth inhibition after 48 hrs by SRB assay; assay type: functional; details: MCF7, 48 h
MDA-MB-468 = assay: Cytotoxicity against human MDA-MB-468 cells assessed as growth inhibition after 48 hrs by SRB assay; assay type: functional; details: MDA-MB-468, 48 h
MDA-MB-435 = assay: Cell cycle arrest in human MDA-MB-435 cells assessed as […] at 25 nM after 24 hrs by FACS flow cytometric analysis; assay type: functional, cell-based
In short: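 MDA-MB-435 cells plated and allowed to adhere 24 h, then exposed to drug for 24 h. Cells harvested, stained with Krishan's reagent, and DNA content analysed by flow cytometry.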

KM12 = assay: Cytotoxicity against human KM12 cells assessed as growth inhibition after 48 hrs by SRB assay; assay type: functional; details: KM12, 48 h
MDA-MB-231 [9] = assay: Cytotoxicity against human MDA-MB-231 cells assessed as growth inhibition after 48 hrs by SRB assay; assay type: functional; details: MDA-MB-231, 48 h
Mus musculus [10] = assay: Toxicity in athymic nude mouse xenografted in human MDA-MB-231 cells assessed as mortality at 75 mg/kg, ip qd administered on day 14 for 5 days followed by compound readministration on day 27; assay type: organism-based; design: dose 75 mg/kg, route intraperitoneal; details: in vivo, 120 h; in short: as §1
MDA-MB-231 [11] = assay: Antitumor activity against human MDA-MB-231 cells xenografted in athymic nude mouse assessed as tumor free state at 75 mg/kg, ip qd administered every other day started on day 14 for 5 days followed by compound readministration on day 27 measured on day 41; assay type: functional, organism-based; design: dose 75 mg/kg; in short: as §2
HCT-15 = assay: Cytotoxicity against human HCT15 cells assessed as growth inhibition after 48 hrs by SRB assay; assay type: functional; details: HCT-15, 48 h
Hs-578T = assay: Cytotoxicity against human Hs578T cells assessed as growth inhibition after 48 hrs by SRB assay; assay type: functional
OVCAR-4 = assay: Cytotoxicity against human OVCAR4 cells assessed as growth inhibition after 48 hrs by SRB assay; assay type: functional; details: OVCAR-4, 48 h
MDA-MB-231 [12] = assay: Antitumor activity against human MDA-MB-231 cells xenografted in athymic nude mouse assessed as delay in tumor growth at 50 mg/kg, ip bid administered every other day started on day 14 followed by compound readministration every other day started on day 27 measured on day 31 relative to control; assay type: functional; details: route intraperitoneal
In short: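 MDA-MB-231T tumor fragments implanted sc in female athymic nude mice and staged to about 125 mg. Dosing was ip in 10% DMSO in saline/Tween 80, with courses starting day 14 and again day 27. Groups had 8 treated animals and 16 controls. Growth delay (T-C/C) is the median days for treated vs control tumors to reach a predetermined size, normalized to control, as %.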

SK-OV-3 = assay: Cytotoxicity against human SKOV3 cells assessed as growth inhibition after 48 hrs by SRB assay; assay type: functional; details: SK-OV-3, 48 h
[13] = Relative resistance, ratio of IC50 for beta3 tubulin overexpressed in human HeLa cells to IC50 for human HeLa cells
In short: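 SRB antiproliferative assay on isogenic pairs: parental SK-OV-3 vs Pgp-overexpressing SK-OV-3 MDR-M6-6, and parental HeLa vs βIII-tubulin-transfected HeLa. IC50 is the mean ± SD of at least three independent experiments. Relative resistance (Rr) is the IC50 of the transduced line divided by the IC50 of the parental line.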

SMILES	GI50 (786-0) [nM]	GI50 (HOP-62) [nM]	GI50 (RXF 393) [nM]	EC50 [1] [nM]	GI50 (MOLT-4) [nM]	GI50 (COLO 205) [nM]	GI50 (NCI-H460) [nM]	GI50 (SF-295) [nM]	GI50 (MCF7) [nM]	GI50 (MDA-MB-468) [nM]	Activity (MDA-MB-435)	GI50 (KM12) [nM]	GI50 (MDA-MB-231 [9]) [nM]	GI50 (HCT-15) [nM]	GI50 (Hs-578T) [nM]	GI50 (OVCAR-4) [nM]	GI50 (SK-OV-3) [nM]	further results
COc1ccc(N(C)c2nc(C)nc3c2CCC3)cc1.Cl	17.8	< 10	< 10	25.9	27.8	< 10	10.3	< 10	< 10	< 10	Active	< 10	25.9	< 10	< 10	22.9	14.6	LCK (MDA-MB-231 [2]): -1.3; Activity (Mus musculus [3]): Non-toxic; %max (Mus musculus [4]): 9%; %max (Mus musculus [5]): 7.9%; Activity (MDA-MB-231 [6]): Active; LCK (MDA-MB-231 [7]): -1.4; T/C (MDA-MB-231 [8]): 20%; Activity (Mus musculus [10]): Non-toxic; Activity (MDA-MB-231 [11]): Active; Activity (MDA-MB-231 [12]): 32%
COc1ccc(N(C)c2nc(C)nc3c2CC(C)C3)cc1.Cl (racemic)	34.8	19.4	< 10	56	31.8	18.3	23.4	< 10	< 10	< 10	Active	< 10	24.6	< 10	< 10	26.8	27.5	Ratio IC50 [13]: 0.6

Source: ChEMBL document CHEMBL2424583, “Structure-activity relationship and in vitro and in vivo evaluation of the potent cytotoxic anti-microtubule agent N-(4-methoxyphenyl)-N,2,6-trimethyl-6,7-dihydro-5H-cyclopenta[d]pyrimidin-4-aminium chloride and its analogues as antitumor agents” (J Med Chem, 2013)
